Only some compounds are listed: those with a hit (about 5.9% of all), similar ones and a draw of the others.
T cruzi growth-1 – T. cruzi proliferation inhibition; inhibition, % at 8.34 µM; T. cruzi beta-gal in NIH3T3, GalScreen luminescence, 90 h; 77,000 compounds, 5.9% hits;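 active = mean inhibition above about 93%, with at least 55% of replicates each passing it, limit read from the data, passing the limit was not always enough; inconclusive = only one of those two conditions holds; inactive = neither condition holds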
Pf Dd2 growth – P. falciparum Dd2 growth inhibition. SYBR Green, 72 h; stronger effect = lower value. activity change, % at 10 µM. 94,000 compounds, 2.3% hits. AID 1159554; in the data active = activity change below about -80%; inconclusive = no clear call, values can overlap the other calls
GASC1 inh – inhibitors of human demethylase GASC-1 KDM4C | Q9H3R0 | GST-KDM4C 2-372, H3K9me3 peptide, LANCE TR-FRET | inhibition, % at 12.5 µM | 96,000 compounds, 0.15% hits | AID 720574;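 active = mean replicate inhibition above about 25%, with at least 55% of replicates also reaching it, limit read from the data, passing the limit was not always enough; inconclusive = only one of those two conditions met; inactive = neither condition met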
Target sequence (Q9H3R0 2-372 limits assumed): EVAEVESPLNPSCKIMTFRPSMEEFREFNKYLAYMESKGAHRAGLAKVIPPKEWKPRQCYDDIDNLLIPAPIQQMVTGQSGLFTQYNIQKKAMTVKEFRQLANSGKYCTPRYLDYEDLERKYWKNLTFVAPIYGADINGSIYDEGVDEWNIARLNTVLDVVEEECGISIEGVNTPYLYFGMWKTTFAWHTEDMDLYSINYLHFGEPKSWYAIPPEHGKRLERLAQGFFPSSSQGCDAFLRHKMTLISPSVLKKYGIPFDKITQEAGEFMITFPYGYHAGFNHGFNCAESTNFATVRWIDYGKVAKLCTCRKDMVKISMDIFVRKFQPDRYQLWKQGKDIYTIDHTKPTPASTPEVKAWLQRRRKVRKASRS
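Test system – GST-tagged GASC-1 (JMJD2C) catalytic fragment, aa 2-372 · Medium – HEPES buffer, pH 7.5, plus ascorbate · Reagent – H3K9me3 peptide with Fe(II)/2OG · Compound – one test concentration per compound · Timing – 30 min reaction, 60 min detection, RT · Technique – TR-FRET with Eu antibody and ULight streptavidin, EDTA stop · Read-out basis – inhibition from TR-FRET ratio decrease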
IDH1 R132H inh – inhibitors of human IDH1 R132H. IDH1 R132H reductase, diaphorase/resazurin fluorescence, 60 min. O75874. 70,000 compounds, 0.18% hits. inhibition, % at 10 µM; in the data active = inhibition above about 34%; inconclusive = no clear call, values can overlap the other calls; inactive = below about 11%;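 also: 0% = DMSO and 100% = no enzyme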
T cruzi growth-2 – inhibitors of T. cruzi proliferation. inhibition, % at 8.35 µM. AID 651739. 5,600 compounds, 72% hits. shares compounds with T cruzi growth-1. T. cruzi beta-gal in NIH3T3, GalScreen luminescence, 90 h;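 active = mean replicate inhibition above about 95% and at least 55% of replicates individually reaching it, limit read from the data; inconclusive = only one of the two criteria is met; inactive = neither criterion is met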
T cruzi growth-3 – Trypanosoma cruzi proliferation inhibition; 5,600 compounds, 21% hits; T. cruzi beta-gal in NIH3T3, GalScreen luminescence, 90 h; shares compounds with T cruzi growth-1; AID 651740; inhibition, % at 2.09 µM;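 active = mean inhibition above about 95%, with at least 55% of replicates also reaching it, limit read from the data; inconclusive = meets just one of the two conditions; inactive = meets neither condition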;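 also: plate controls were neutral control median for no effect and positive control median for full effect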
NIH3T3 tox – kills mouse NIH/3T3 fibroblasts. shares compounds with T cruzi growth-1. NIH/3T3 viability, CellTiter-Glo ATP luminescence, 90 h. cytotoxicity (signal decrease), % at 8.35 µM. 5,600 compounds, 14% hits;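 active = mean signal decrease across replicates above about 35% based on untreated-well scatter, with enough replicates individually passing, limit read from the data; inconclusive = no rule stated though some were filed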;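 also: 0% = median of neutral control wells and 100% = median of positive control wells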
NIH3T3 tox 2 – cytotoxicity in mouse NIH/3T3 fibroblasts. 5,600 compounds, 56% hits. NIH/3T3 viability, CellTiter-Glo ATP luminescence, 90 h. shares compounds with T cruzi growth-1. inhibition, % at 24.9 µM;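 active = mean loss of cell viability signal at or above a set limit, and enough replicates individually reaching it; inconclusive = meets only the mean limit or only the replicate share; inactive = meets neither condition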;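 also: 0% = median of neutral control wells and 100% = median of positive control wells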
* = called active by the depositor; ? = inconclusive; / = no result given.

SMILES	T cruzi growth-1	Pf Dd2 growth	GASC1 inh	IDH1 R132H inh	T cruzi growth-2	T cruzi growth-3	NIH3T3 tox	NIH3T3 tox 2
Cc1cc(=O)[nH]c(SCCCOc2ccc(C(C)C)c(C)c2)n1	/	/	/	-1	/	/	/	/
COc1cccc(C#Cc2cnc3c(c2)C(=O)N([C@H](C)CO)C[C@@H](C)[C@H](CN(C)C(=O)C2CCC2)O3)c1	25	-62	-1	/	/	/	/	/
CCC(=O)N1CC[C@H]2[C@@H]1c1cc(-c3ccccc3)ccc1N(C)[C@H]2CO	45	0	2	/	/	/	/	/
O=C(Nc1ccccc1F)N1CCCCN2[C@H](C1)[C@H](c1ccc(C#Cc3ccccc3)cc1)[C@@H]2CO	69	-26	1	/	/	/	/	/
COc1ccc(-c2ccc3c(c2)[C@@H]2[C@@H](CCN2S(=O)(=O)C2=NC(C)C=N2)[C@H](CO)N3C)cc1 (some centres undefined)	93	-13	2	/	/	/	/	/
CN(C)C(=O)c1ccc(-c2ccc3c(c2)[C@H]2[C@H](CCN2C(=O)c2ccc(F)cc2)[C@@H](CO)N3C)cc1	88	-66	0	/	/	/	/	/
C[C@@H]1CN([C@@H](C)CO)S(=O)(=O)c2ccc(C3=CCCC3)cc2O[C@H]1CN(C)Cc1ccncc1	114*	-65	5	/	97*	102*	50*	102*
CC(C)CC#Cc1ccc([C@@H]2[C@H](CO)N3CCCCN(C(=O)c4ccc5c(c4)OCO5)C[C@@H]23)cc1	106*	-42	1	/	104*	64	31	105*
O=C(Nc1cccc(F)c1)N1C[C@@H]2[C@H](c3ccccc31)[C@@H](CO)N2C(=O)c1ccccn1	-1	-7	0	/	/	/	/	/
N#C[C@@H]1[C@H](c2ccc(C#Cc3ccccc3F)cc2)[C@@H](CO)N1C(=O)C1CC1	99*	-7	0	/	99*	43	6	43*
CN1c2ccc(-c3ccccc3F)cc2[C@@H]2[C@@H](CCN2C(=O)c2cccc(F)c2)[C@@H]1CO	76	-48	-5	/	/	/	/	/
CN1c2ccc(-c3ccccc3)cc2[C@@H]2[C@@H](CCN2C(=O)c2ccccn2)[C@H]1CO	105*	13	13	/	102*	43	13	21
CCCC#Cc1ccc2c(c1)O[C@@H](CN(C)Cc1cccnc1)[C@H](C)CN([C@@H](C)CO)S2(=O)=O	122*	-39	1	13	99*	93	55*	107*
C[C@H](CO)N1C[C@H](C)[C@H](CN(C)S(=O)(=O)c2ccc(F)cc2)Oc2ncc(C#Cc3ccc(F)cc3)cc2C1=O	113*	-30	-2	1	108*	48	34	36*
Cc1ccc(S(=O)(=O)N(C)C[C@H]2OCCCC[C@@H](C)Oc3ccc(NS(=O)(=O)c4cccs4)cc3C(=O)N([C@H](C)CO)C[C@H]2C)cc1	?	-69	0	/	90	31	-29	-39
C/C=C/c1ccc([C@@H]2[C@H](CO)N(Cc3ccccn3)[C@H]2CNC(C)=O)cc1	98*	3	3	/	-17	-13	0	9
Cc1noc(C)c1NC(=O)N(C)C[C@@H]1Oc2ccc(NC(=O)c3ccncc3)cc2CC(=O)N([C@@H](C)CO)C[C@@H]1C	3	3	-5	2	/	/	/	/
Cc1ccc(S(=O)(=O)N2C[C@H](O)COC[C@@H]3O[C@@H](CC(=O)N[C@@H]4CCN(Cc5ccccc5)C4)CC[C@H]32)cc1	13	-25	1	/	/	/	/	/
O=S(=O)(Cc1ccccc1)N1CCCCN2[C@H](C1)[C@H](c1ccc(C#Cc3ccccc3)cc1)[C@@H]2CO	104*	0	-2	/	108*	?	26	107*
O=[N+]([O-])c1ccc(-c2nc(-c3ccc(F)cc3)c(-c3ccncc3)[nH]2)cc1	/	/	/	0	/	/	/	/

Assay outcomes: PubChem, Broad Institute
